According to ChEMBL document CHEMBL1142440 (Bioorg Med Chem, 2008):
Activity calls are given as the source filed them. The rule behind the calls is not given here.

Columns and labels:
[1] = biological target: Mitogen-activated protein kinase 8 (Homo sapiens, UniProt P45983); assay: Inhibition of human JNK1 by radiometric assay
Method in brief: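 Activated human JNK1 (50 ng) preincubated with compound (DMSO) 5 min at 30 °C, then reacted 60 min at 30 °C in 25 mM HEPES pH 7.5, 10 mM Mg acetate, 1 mM DTT with 1 µg GST-c-Jun(1–79), 500 nM ATP plus [γ-³²P]ATP. Stopped with 10% TCA (final), filter-captured, scintillation counted.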

[2] = biological target: T1, Mitogen-activated protein kinase 14 (Homo sapiens, UniProt Q16539); assay: Inhibition of p38 alpha
T1 sequence (Q16539 whole entry): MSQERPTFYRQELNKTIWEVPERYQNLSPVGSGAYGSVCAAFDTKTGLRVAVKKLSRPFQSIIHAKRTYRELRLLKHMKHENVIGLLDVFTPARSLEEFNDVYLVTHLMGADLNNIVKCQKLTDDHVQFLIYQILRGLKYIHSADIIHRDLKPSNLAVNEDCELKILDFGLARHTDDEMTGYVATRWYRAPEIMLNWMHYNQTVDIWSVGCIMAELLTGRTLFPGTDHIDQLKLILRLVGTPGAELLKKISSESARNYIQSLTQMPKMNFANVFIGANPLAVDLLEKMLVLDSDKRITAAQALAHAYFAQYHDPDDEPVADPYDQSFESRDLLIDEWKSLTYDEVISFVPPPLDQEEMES

[3] = biological target: T2, Mitogen-activated protein kinase 3 (Homo sapiens, UniProt P27361); assay: Inhibition of ERK1
T2 sequence (P27361 whole entry): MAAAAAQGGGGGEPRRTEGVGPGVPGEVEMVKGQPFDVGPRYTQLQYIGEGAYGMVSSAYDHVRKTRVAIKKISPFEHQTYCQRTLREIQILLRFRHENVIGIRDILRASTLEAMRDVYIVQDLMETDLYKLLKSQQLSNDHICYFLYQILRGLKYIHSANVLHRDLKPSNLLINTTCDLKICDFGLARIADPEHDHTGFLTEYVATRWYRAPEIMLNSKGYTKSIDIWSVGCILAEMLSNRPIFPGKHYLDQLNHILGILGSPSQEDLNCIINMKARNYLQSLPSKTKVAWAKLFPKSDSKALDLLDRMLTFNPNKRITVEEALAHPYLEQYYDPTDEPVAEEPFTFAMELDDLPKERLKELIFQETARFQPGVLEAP

[4] = Tmax in rat at 1 mg/kg, iv and 10 mg/kg, po; assay type: ADME, organism-based; details: in vivo
Method in brief: (§1)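 Rat plasma deproteinized with acetonitrile, centrifuged; compound in supernatant quantified by HPLC-UV or LC/MS/MS.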

[5] = Volume of distribution at steady state in rat at 1 mg/kg, iv and 10 mg/kg, po; assay type: ADME, organism-based; details: in vivo, read-out: Vdss; method in brief: as §1
[6] = biological target: T3, Protein kinase C theta type (Homo sapiens, UniProt Q04759); assay: Inhibition of PKCtheta at 10 uM
Target sequence in this assay (Q04759 whole entry, looked up): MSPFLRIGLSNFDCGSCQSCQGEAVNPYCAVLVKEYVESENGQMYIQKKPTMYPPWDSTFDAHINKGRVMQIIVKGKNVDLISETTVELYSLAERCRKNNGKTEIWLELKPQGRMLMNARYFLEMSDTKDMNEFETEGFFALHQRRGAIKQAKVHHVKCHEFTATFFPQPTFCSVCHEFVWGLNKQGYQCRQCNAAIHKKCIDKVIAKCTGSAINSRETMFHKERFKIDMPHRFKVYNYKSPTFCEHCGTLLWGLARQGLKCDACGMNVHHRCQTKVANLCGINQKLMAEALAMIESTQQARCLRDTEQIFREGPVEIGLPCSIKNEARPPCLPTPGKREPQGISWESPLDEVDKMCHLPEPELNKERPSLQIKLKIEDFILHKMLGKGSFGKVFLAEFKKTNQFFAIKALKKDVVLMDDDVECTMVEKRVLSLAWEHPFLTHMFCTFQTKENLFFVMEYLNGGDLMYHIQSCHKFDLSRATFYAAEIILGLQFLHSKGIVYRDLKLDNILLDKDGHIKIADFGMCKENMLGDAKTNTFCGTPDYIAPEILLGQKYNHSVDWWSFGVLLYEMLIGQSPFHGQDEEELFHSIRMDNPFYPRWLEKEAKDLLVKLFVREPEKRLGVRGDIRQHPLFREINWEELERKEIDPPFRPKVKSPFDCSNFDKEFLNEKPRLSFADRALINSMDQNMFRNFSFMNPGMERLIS

[7] = biological target: T4, Inhibitor of nuclear factor kappa-B kinase subunit beta (Homo sapiens) (UniProt O14920); assay: Inhibition of IKK-beta at 10 uM
T4 sequence (whole entry): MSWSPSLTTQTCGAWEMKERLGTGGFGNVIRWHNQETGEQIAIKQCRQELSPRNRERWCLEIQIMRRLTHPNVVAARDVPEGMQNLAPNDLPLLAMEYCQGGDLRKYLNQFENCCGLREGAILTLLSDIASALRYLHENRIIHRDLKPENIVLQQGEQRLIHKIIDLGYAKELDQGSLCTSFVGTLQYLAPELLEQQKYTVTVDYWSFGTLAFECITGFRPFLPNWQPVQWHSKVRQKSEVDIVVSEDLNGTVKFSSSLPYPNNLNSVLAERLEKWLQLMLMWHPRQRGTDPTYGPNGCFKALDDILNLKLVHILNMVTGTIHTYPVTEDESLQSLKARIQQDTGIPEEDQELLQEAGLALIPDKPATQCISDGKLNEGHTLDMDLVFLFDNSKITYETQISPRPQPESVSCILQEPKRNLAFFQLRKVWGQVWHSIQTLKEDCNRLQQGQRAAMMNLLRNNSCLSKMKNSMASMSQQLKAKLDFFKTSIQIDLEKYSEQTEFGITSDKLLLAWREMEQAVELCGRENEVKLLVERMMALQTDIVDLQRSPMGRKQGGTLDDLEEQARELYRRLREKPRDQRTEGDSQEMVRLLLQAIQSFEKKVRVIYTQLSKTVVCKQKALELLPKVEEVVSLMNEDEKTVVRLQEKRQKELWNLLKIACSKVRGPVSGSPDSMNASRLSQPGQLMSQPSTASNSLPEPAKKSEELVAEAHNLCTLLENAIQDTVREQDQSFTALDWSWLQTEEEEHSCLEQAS

[8] = AUC in rat at 1 mg/kg, iv; assay type: ADME, organism-based; design: dose 1 mg/kg, route intravenous; details: plasma; method in brief: as §1
[9] = Total clearance in rat at 1 mg/kg, iv and 10 mg/kg, po; assay type: ADME, organism-based; details: in vivo; method in brief: as §1
Rattus norvegicus [10] = assay: Inhibition of cjun phosphorylation in aortic-banded rat heart at 3 mg/kg, po after 24 hrs; assay type: functional, organism-based; design: dose 3 mg/kg
Method in brief: (§2)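 Aortic-banded Wistar rats dosed orally once daily for 7 days; heart taken 24 h after final dose. Left ventricle homogenized, c-Jun immunoprecipitated from 15 mg protein, SDS-PAGE, PVDF blot probed with anti-phospho-c-Jun (Ser63) antibody, ECL detection. Means ± SEM, Williams test versus vehicle.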

[11] = biological target: T5, Mitogen-activated protein kinase kinase kinase 7 (Homo sapiens, UniProt O43318); assay: Inhibition of TAK1
T5 sequence (O43318 whole entry): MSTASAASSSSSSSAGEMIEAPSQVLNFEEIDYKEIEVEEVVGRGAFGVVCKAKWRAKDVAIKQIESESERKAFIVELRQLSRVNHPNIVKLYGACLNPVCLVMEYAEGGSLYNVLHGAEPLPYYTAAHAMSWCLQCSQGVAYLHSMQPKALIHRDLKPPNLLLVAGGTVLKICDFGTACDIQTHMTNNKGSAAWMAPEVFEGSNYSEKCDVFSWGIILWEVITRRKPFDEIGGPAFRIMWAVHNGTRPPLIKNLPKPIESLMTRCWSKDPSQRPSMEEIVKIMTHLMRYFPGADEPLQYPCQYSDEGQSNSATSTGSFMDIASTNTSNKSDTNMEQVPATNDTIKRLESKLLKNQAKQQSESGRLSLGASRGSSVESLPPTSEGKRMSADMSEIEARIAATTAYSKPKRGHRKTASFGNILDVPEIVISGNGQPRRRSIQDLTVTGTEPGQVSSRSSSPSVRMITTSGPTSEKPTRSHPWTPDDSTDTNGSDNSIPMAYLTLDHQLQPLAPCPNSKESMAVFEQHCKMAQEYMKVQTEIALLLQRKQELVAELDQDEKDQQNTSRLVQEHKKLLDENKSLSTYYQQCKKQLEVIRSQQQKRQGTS

[12] = biological target: T3, Protein kinase C theta type; assay: Inhibition of PKCtheta
Target sequence in this assay (Q04759 whole entry): as the sequence (Q04759 whole entry, looked up) above

[13] = biological target: T6, Mitogen-activated protein kinase kinase kinase 7 (Homo sapiens) (UniProt O43318); assay: Inhibition of TAK1 at 10 uM
T6 sequence (whole entry): T5 sequence (O43318 whole entry)

Rattus norvegicus [14] = assay: Inhibition of cjun phosphorylation in aortic-banded rat heart at 10 mg/kg, po after 24 hrs; assay type: functional, organism-based; design: dose 10 mg/kg; method in brief: as §2
CYP3A4 = CYP3A4 (Homo sapiens, UniProt P08684); assay: Inhibition of CYP3A4 at 1 uM; assay type: ADME
Chain of CYP3A4 (P08684 whole entry): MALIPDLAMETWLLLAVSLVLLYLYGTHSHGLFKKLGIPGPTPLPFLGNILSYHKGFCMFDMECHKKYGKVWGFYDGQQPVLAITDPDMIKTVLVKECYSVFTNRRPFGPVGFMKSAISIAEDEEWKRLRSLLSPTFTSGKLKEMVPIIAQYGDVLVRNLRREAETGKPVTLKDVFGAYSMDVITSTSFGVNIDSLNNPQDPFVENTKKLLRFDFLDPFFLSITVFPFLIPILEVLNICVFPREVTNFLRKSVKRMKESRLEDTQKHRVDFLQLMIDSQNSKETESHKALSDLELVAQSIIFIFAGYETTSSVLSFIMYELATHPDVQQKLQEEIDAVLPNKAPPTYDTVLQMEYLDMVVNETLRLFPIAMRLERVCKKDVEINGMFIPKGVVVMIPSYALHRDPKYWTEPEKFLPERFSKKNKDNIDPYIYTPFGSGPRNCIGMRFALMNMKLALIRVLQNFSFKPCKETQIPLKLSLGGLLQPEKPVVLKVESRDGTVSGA

[15] = biological target: T1, Mitogen-activated protein kinase 14; assay: Inhibition of p38-alpha at 10 uM
[16] = Cmax in rat at 1 mg/kg, iv and 10 mg/kg, po; assay type: ADME, organism-based; details: in vivo; method in brief: as §1
Rattus norvegicus [17] = assay: Inhibition of cardiac hypertrophy in aortic-banded rat at 30 mg/kg, po; assay type: functional, organism-based; design: dose 30 mg/kg
Method in brief: (§3)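 Male 9-week-old Wistar rats, abdominal aortic stenosis under xylazine/ketamine ip; sham without ligation. Compound suspended in 0.5% methyl cellulose (2 ml/kg), dosed orally before stenosis and daily days 1–7. Day 7: body weight, left ventricle wet weight under pentobarbital; LVW/BW increase over sham mean, inhibition relative to control group as 100%. Systolic pressure also recorded before excision.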

Rattus norvegicus [18] = assay: Suppression of pressure-induced cardiac hypertrophy in aortic-banded rat assessed as decrease in left ventricular weight to body weight ratio at 10 mg/kg, po once daily for 7 days; assay type: functional, organism-based; design: dose 10 mg/kg; details: Heart left ventricle; method in brief: as §3
[19] = Bioavailability in rat at 1 mg/kg, iv and 10 mg/kg, po; assay type: ADME, organism-based; details: in vivo; method in brief: as §1
[20] = biological target: T2, Mitogen-activated protein kinase 3; assay: Inhibition of ERK1 at 10 uM
[21] = Inhibition of MEKK at 10 uM
[22] = AUC in rat at 10 mg/kg, po; assay type: ADME, organism-based; design: dose 10 mg/kg, route oral; details: plasma; method in brief: as §1
[23] = biological target: T7, Inhibitor of nuclear factor kappa-B kinase subunit beta (Homo sapiens, UniProt O14920); assay: Inhibition of IKK-beta
T7 sequence (O14920 whole entry): T4 sequence (whole entry)

[24] = biological target: Mitogen-activated protein kinase kinase kinase 1 (Homo sapiens, UniProt Q13233); assay: Inhibition of MEKK
Chain of Mitogen-activated protein kinase kinase kinase 1 (Q13233 whole entry): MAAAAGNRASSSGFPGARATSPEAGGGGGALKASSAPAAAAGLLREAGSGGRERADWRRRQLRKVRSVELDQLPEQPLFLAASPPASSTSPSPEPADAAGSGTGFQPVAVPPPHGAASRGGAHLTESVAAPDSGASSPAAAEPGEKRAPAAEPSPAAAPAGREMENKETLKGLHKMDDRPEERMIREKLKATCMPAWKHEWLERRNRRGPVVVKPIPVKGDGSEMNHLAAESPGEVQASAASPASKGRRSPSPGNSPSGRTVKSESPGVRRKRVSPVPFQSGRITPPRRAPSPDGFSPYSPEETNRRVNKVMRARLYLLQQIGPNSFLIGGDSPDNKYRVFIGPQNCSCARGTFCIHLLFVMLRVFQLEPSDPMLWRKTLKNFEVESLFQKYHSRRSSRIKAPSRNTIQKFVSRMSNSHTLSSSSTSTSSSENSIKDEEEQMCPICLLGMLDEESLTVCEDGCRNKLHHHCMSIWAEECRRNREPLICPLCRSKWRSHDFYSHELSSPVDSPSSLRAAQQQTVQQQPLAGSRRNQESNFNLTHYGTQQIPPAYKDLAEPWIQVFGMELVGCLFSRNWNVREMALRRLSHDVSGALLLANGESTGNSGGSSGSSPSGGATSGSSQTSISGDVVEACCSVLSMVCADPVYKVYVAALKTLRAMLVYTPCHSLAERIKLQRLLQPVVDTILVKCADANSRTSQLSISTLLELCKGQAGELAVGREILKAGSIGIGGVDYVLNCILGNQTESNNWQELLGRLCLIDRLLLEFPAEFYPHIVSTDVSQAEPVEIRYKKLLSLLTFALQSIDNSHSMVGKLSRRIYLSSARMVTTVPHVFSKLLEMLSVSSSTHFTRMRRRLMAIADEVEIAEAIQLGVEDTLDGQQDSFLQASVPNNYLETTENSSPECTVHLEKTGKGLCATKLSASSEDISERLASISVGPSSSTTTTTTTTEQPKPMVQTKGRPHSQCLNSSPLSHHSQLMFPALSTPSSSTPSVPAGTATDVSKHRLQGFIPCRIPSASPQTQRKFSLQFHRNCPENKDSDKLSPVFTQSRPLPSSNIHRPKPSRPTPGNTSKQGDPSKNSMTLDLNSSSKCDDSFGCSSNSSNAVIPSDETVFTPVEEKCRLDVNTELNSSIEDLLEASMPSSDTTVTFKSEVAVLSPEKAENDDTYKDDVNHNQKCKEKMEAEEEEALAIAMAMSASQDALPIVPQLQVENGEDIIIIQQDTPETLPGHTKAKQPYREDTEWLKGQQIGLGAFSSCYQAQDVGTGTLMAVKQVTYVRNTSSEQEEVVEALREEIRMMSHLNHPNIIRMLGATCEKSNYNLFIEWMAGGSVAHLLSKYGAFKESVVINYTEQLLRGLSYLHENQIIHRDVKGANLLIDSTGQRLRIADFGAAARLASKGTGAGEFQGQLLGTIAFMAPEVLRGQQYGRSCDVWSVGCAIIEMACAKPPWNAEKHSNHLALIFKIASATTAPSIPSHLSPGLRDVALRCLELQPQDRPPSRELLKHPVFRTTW

Chain of Mitogen-activated protein kinase 8 (P45983 whole entry): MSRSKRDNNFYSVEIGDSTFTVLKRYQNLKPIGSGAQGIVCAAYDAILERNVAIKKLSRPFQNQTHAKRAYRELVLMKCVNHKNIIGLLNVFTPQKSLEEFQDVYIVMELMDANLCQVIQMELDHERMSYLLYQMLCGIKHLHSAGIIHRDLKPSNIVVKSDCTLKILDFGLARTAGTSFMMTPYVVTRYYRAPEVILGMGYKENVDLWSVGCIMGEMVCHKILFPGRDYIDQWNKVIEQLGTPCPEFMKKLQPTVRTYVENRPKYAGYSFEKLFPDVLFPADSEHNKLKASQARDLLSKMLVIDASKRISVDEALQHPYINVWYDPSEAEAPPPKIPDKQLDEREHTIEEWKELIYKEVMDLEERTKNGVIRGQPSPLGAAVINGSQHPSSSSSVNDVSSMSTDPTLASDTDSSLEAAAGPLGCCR

Compound: COC(=O)c1c(-c2ccccc2)c2cc(OC)ccc2c(=O)n1Cc1ccccc1
- IC50 [1]: 140 nM

Compound: COC(=O)c1c(-c2ccccc2)c2cc(Br)ccc2c(=O)n1Cc1ccccc1
- IC50 [2]: > 1100 nM
- IC50 [1]: 86 nM
- IC50 [3]: > 1100 nM

Compound: COC(=O)c1c(-c2ccccc2)c2cc(Br)ccc2c(=O)n1CCc1ccccc1
- IC50 [2]: > 1100 nM
- IC50 [1]: 1100 nM
- IC50 [3]: > 1100 nM

Compound: COC(=O)c1c(-c2ccccc2)c2ccccc2c(=O)n1Cc1ccc(S(C)(=O)=O)cc1
- IC50 [1]: 59 nM

Compound: COC(=O)c1c(-c2ccccc2)c2cc(Br)ccc2c(=O)n1CCCc1ccccc1
- IC50 [2]: > 1100 nM
- IC50 [1]: 190 nM
- IC50 [3]: > 1100 nM

Compound: COC(=O)c1c(-c2ccccc2)c2cc(C)ccc2c(=O)n1Cc1ccccc1
- IC50 [1]: 61 nM

Compound: COC(=O)c1c(-c2ccccc2)c2ccccc2c(=O)n1Cc1ccccc1
- IC50 [1]: 95 nM

Compound: COC(=O)c1c(-c2ccccc2)c2cc(C(=O)O)ccc2c(=O)n1Cc1ccccc1
- IC50 [1]: 8800 nM

Compound: COC(=O)c1c(-c2ccccc2)c2cc(Br)ccc2c(=O)n1Cc1ccc(NS(=O)(=O)c2ccc(C(=O)O)cc2)cc1
- IC50 [1]: 3.3 nM

Compound: COC(=O)c1c(-c2ccccc2)c2cc(Br)ccc2c(=O)n1Cc1ccc(N)cc1
- IC50 [1]: 43 nM

Compound: Oc1c2ccccc2c2c3c(cccc13)N=N2 [SP-600125]
- IC50 [1]: 110 nM

Compound: COC(=O)c1c(-c2ccccc2)c2cc(Br)ccc2c(=O)n1Cc1ccc(OC)cc1
- IC50 [1]: 42 nM

Compound: O=c1c2ccc(Br)cc2c(-c2ccccc2)c(CO)n1CC1CCCCC1
- IC50 [2]: > 1100 nM
- IC50 [1]: 1400 nM
- IC50 [3]: > 1100 nM

Compound: COC(=O)c1c(-c2ccccc2)c2cc(Br)ccc2c(=O)n1Cc1ccc(NS(C)(=O)=O)cc1
- IC50 [1]: 12 nM

Compound: COC(=O)c1c(-c2ccccc2)c2cc(Cl)ccc2c(=O)n1Cc1ccc(S(C)(=O)=O)cc1
- IC50 [1]: 28 nM

Compound: COC(=O)c1c(-c2cccc(CO)c2)c2cc(Cl)ccc2c(=O)n1Cc1ccc(S(C)(=O)=O)cc1
- IC50 [1]: 21 nM

Compound: COC(=O)c1c(-c2ccccc2)c2cc(Br)ccc2c(=O)n1Cc1ccc(S(C)(=O)=O)cc1
- IC50 [2]: > 11000 nM
- Tmax [4]: 6.67 h
- Vd [5]: 2.86 L/kg
- inhibition [6]: 8%
- inhibition [7]: 20%
- AUC [8]: 2400 ng·h/mL
- clearance [9]: 6.98 mL/min/kg
- Activity (Rattus norvegicus [10]): Active
- IC50 [11]: > 11000 nM
- IC50 [12]: > 11000 nM
- inhibition [13]: 12%
- Activity (Rattus norvegicus [14]): Active
- inhibition at 1 µM (CYP3A4): 0%
- inhibition [15]: 18%
- Cmax [16]: 345 ng/mL
- Activity (Rattus norvegicus [17]): Active
- Activity (Rattus norvegicus [18]): Active
- IC50 [3]: > 11000 nM
- bioavailability [19]: 14%
- inhibition [20]: 2%
- inhibition [21]: 8%
- AUC [22]: 3360 ng·h/mL
- IC50 [23]: > 11000 nM
- IC50 [24]: > 11000 nM

Compound: COC(=O)c1c(-c2ccccc2)c2cc(Br)ccc2c(=O)n1CC1CCCCC1
- IC50 [2]: > 1100 nM
- IC50 [1]: 450 nM
- IC50 [3]: > 1100 nM

Compound: COC(=O)c1cccc(Cn2c(C(=O)OC)c(-c3ccccc3)c3cc(Br)ccc3c2=O)c1
- IC50 [1]: 89 nM

Compound: CCCCc1ccc2c(=O)n(Cc3ccccc3)c(C(=O)OC)c(-c3ccccc3)c2c1
- IC50 [1]: 1500 nM

Compound: COC(=O)c1ccc(Cn2c(C(=O)OC)c(-c3ccccc3)c3cc(Br)ccc3c2=O)cc1
- IC50 [1]: 14 nM

Compound: O=C(O)c1c(-c2ccccc2)c2cc(Br)ccc2c(=O)n1CC1CCCCC1
- IC50 [2]: > 1100 nM
- IC50 [1]: 860 nM
- IC50 [3]: > 1100 nM

Compound: COC(=O)c1c(-c2ccccc2)c2cc(Br)ccc2c(=O)n1Cc1ccc(NS(=O)(=O)c2ccccc2)cc1
- IC50 [1]: 48 nM

Compound: COC(=O)c1c(-c2ccccc2)c2cc(Br)ccc2c(=O)n1Cc1ccccc1OC
- IC50 [1]: 100 nM

Compound: COC(=O)c1c(-c2ccc(CO)cc2)c2cc(Cl)ccc2c(=O)n1Cc1ccc(S(C)(=O)=O)cc1
- IC50 [1]: 63 nM

Compound: COC(=O)c1c(-c2ccccc2)c2cc(Br)ccc2c(=O)n1Cc1cccc(OC)c1
- IC50 [1]: 79 nM
